Source: PubChem BioAssay (The Scripps Research Institute Molecular Screening Center)
Only some compounds are listed: those with a hit (about 1.4% of all), similar ones and a draw of the others.
MsrA inhibitor = inhibits bovine methionine sulfoxide reductase A; purified bovine MsrA, absorbance read-out; AID 651718; inhibition, % at 15.5 µM; hit rate 0.75% among 360,000;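 further: 0% = vehicle wells with enzyme and 100% = reference inhibitor wells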
MsrA act = bovine methionine sulfoxide reductase A activation; purified bovine MsrA, absorbance read-out; activation, % at 10.6 µM; hit rate 0.3% among 360,000; AID 602163; in the data active means activation above about 7.5%;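 further: 0% = vehicle and 100% = reference activator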
ASAP1 GAP inh = ASAP1 ArfGAP inhibition. Q9ULH1. ASAP1-stimulated ARF1 GTP hydrolysis, GDP FP detection. inhibition, % at 16.5 µM. hit rate 0.19% among 360,000. AID 624377; in the data active means inhibition above about 25%;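 further: 0% = vehicle with enzyme and substrate and 100% = no enzyme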
Target sequence (Q9ULH1 325-724 limits assumed): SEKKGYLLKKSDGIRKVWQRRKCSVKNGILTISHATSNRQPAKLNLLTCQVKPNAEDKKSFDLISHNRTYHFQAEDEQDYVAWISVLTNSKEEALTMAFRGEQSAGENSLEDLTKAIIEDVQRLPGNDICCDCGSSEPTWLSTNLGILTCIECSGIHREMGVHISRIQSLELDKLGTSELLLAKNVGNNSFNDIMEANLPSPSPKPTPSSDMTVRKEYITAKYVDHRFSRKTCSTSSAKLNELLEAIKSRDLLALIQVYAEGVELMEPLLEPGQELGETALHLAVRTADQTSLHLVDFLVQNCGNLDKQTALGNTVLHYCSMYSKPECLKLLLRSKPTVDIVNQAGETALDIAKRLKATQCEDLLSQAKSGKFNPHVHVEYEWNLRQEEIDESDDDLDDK
ARFGAP1 inh = inhibits rat ARF GTPase activating protein 1 | Arfgap1-stimulated ARF1 GTP hydrolysis, GDP FP detection | hit rate 0.26% among 360,000 | Q62848 | inhibition, % at 16.5 µM;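 active means inhibition above a per-plate limit, mean inhibition of low control wells plus 3 SD, cut at about 25% in these data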;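 further: 0% = DMSO wells with enzyme and 100% = wells lacking Arfgap1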
Target sequence (Q62848 1-136 limits assumed): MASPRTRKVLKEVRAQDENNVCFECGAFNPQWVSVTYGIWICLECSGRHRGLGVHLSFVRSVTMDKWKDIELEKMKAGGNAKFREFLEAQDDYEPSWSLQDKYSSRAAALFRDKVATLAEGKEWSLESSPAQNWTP
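System: truncated rat Arfgap1 GAP domain / Medium: HEPES-based buffer, pH 7.5 / Also added: N-terminally truncated human ARF1-GTP substrate / Incubation: enzyme reaction 120 min at 25 °C after 20 min preincubation / Measured by: FP of antibody-bound GDP Alexa 633 tracer, ex 620/em 688 nm / Replicates: singlicate, each compound tested once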
MsrA conf = confirmation of bovine MsrA inhibitors | shares compounds with MsrA inhibitor | purified bovine MsrA, absorbance read-out | inhibition, % at 15.5 µM | hit rate 41% among 2,300;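 further: coupled to thioredoxin reductase with NADPH and selenocystamine and DMSO as substrate; 0% = vehicle only and 100% = full effect of reference inhibitor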
An asterisk follows results filed as active; / = no result shown. Unless noted, no stated cut-off is given here; in the data, active means inhibition above about 4.5%; inactive means the rest.

SMILES	MsrA inhibitor	MsrA act	ASAP1 GAP inh	ARFGAP1 inh	MsrA conf
CC(NC(=O)C=Cc1ccco1)C(=O)NC(Cc1ccccc1)C(N)=O (configuration not stated)	1	/	1	9	/
O=C1N=C(N2C=CC(=C3C=CNC=C3)C=C2)/C(=C/N=NC(=O)c2ccccc2)S1	11*	-5	8	6	11*
Cc1ccc(NC(=O)/C(=C\C=C\c2ccccc2)NC(=O)c2ccccc2)cc1	4	-7	-4	9	/
Cc1cc(C)c(S(=O)(=O)c2ccccc2Cl)c(Cl)n1	0	-5	-1	-21	/
COc1ccc(/C=C2/SC(=O)N(CCNC(=O)C3CCCN3C(=O)c3cccs3)C2=O)cc1 (configuration not stated)	5.6*	-5	12	12	4
COc1cc(/C=N/NC(=S)NCCN2CCOCC2)ccc1O	7.4*	-5	-1	6	5.2*
O=C(NCCc1ccc2c(c1)OCO2)Oc1ccccc1	2	-3	6	18	/
O=C(O)CCCC(=O)Nc1ccc(N=Nc2ccccc2)cc1	6.6*	0	13	1	3
CNc1oc(-c2ccc(Cl)cc2)nc1C#N	4.8*	-4	7	13	2
O=C(Nc1ccccn1)C1CCN(c2ncnc3c2nc2n3CCCCC2)CC1	0	-16	-5	-13	/
CCC(c1nnnn1-c1c(C)cccc1C)N1CCCN(Cc2ccc(F)cc2)CC1 (configuration not stated)	-1	-2	11	-2	/
CCNC(=S)N/N=C/c1cccc(/C=N/NC(=S)NCC)c1	1	-5	-12	5	/
COc1cc(NC(C)CCCN)c2nc(C)ccc2c1Oc1ccc(F)cc1 (configuration not stated)	0	-1	-12	-10	/
Clc1cc(Br)ccc1OCCN1CCOCC1	-1	-9	-5	1	/
COCCNC(=O)/C(C#N)=C/c1ccc(SC)cc1	4.7*	-3	-2	6	4
N#CC(c1ccc(O)cc1)N1CCN(C(C#N)c2ccc(O)cc2)CC1 (configuration not stated)	5.0*	-5	-10	7	1
CCN(CC)CCOC(=O)/C=C/c1ccccc1	1	-2	5	10	/
COc1ccc(/C=N\Nc2ncc(F)c(N3CCOCC3)n2)cc1OC	4.7*	-5	-5	-4	4
CCOC(=O)c1c(NC(=O)COC(=O)/C=C/c2ccco2)sc2c1CC(C)(C)NC2(C)C	8.7*	-3	-7	20	15*
CCC(=O)/C=C1/Sc2ccc(OC)cc2N1CC	4.7*	-3	-5	2	3
Cc1cc(C)nc(N/N=C/c2ccc(N3CCOCC3)cc2)n1	6.6*	-11	3	5	6.1*
CCOc1cc(/C=N\NC(=O)c2c(C)nc3ccccn23)ccc1O	5.6*	-6	5	4	4.9*
O=C(NCCc1ccccc1)c1coc(=O)c(Br)c1	5.6*	-16	10	-3	6.5*
CCN1C(=O)N(S(=O)(=O)C(F)(F)F)[C@@H](c2ccccc2)C(C(=O)OC)=C1C	0	-7	5	4	/
CN(C)S(=O)(=O)c1cccc(NC(=O)c2ccccc2OCc2ccc(F)cc2)c1	0	-14	3	3	/
SMILES	MsrA inhibitor	MsrA act	ASAP1 GAP inh	ARFGAP1 inh	MsrA conf
COc1ccccc1S(=O)(=O)N(C)C[C@H]1Oc2cc(Br)ccc2S(=O)(=O)N([C@@H](C)CO)C[C@H]1C	0	-3	-10	1	/
CCc1c(C)nc2ncnn2c1Nc1ccc(C(C)=O)cc1	5.3*	-4	-10	-2	4
Cc1ccc2sc(N3CCN(CCNC(=O)c4ccco4)CC3)nc2c1C	-2	4	9	-1	/
C=CCOc1cccc(/C=C\c2nc(O)c([N+](=O)[O-])c(=O)[nH]2)c1	4.8*	-2	-11	-3	4
COc1ccc(O)c(/C=N/Nc2nc3ccccc3[nH]2)c1	5.8*	-2	7	-1	4
Cc1ccc(CNC(=O)C(=O)NCC(c2ccco2)N2CCOCC2)cc1 (configuration not stated)	0	-10	9	-4	/
N#Cc1c2ccccc2nc2ccccc12	7.0*	-3	15	6	5.0*
Oc1cccc(/C=N/Nc2ncnc3c2ncn3Cc2ccccc2)c1	4.8*	-10	-3	-1	5.2*
CC(C)(C)OC(=O)N1CCC(C(=O)Nc2cccc(C(=O)NCc3ccccc3)c2)CC1	-1	-2	7	3	/
CC1CCN(C(=O)C2CCN(S(=O)(=O)c3cccs3)CC2)CC1	0	-8	8	13	/
COC(=O)c1nc(-c2ccc(C)cc2)oc1N(C)C	4.8*	-4	9	0	2
C=CCOc1ccc(/C=C\c2nc(O)c([N+](=O)[O-])c(=O)[nH]2)cc1OC	/	-4	/	/	/
COc1ccc(/C=N\N=C2/SC(CC(=O)O)C(=O)N2c2ccc(O)cc2)cc1OC (configuration not stated)	5.9*	-6	7	-13	4.9*
CCC(C)c1ccc(NC(=O)COC(=O)c2nc3nccc(C)n3n2)cc1 (configuration not stated)	0	-1	-1	5	/
O=C1CSC(=Nc2ccc(O)cc2)N1c1ccc(O)cc1	1	-9	7	-4	/
Cc1cc2oc(=O)cc(-c3cc4ccccc4o3)c2cc1O	6.5*	-4	-12	-12	4
CC(C)C(O)(c1ccccc1)C(CN1CCOCC1)c1ccccc1 (configuration not stated)	0	-7	6	-14	/
C/C(=N\O)C(C)/[N+]([O-])=C/c1nc(C)c(C)n1O (configuration not stated)	5.2*	-11	-9	7	4
CC(=O)N1CCOc2ccc(S(=O)(=O)N3CCC(C(=O)NCc4ccc(Cl)cc4)CC3)cc21	0	-5	-2	-5	/
C[C@@H]1CN([C@H](C)CO)C(=O)CCCn2cc(nn2)CO[C@H]1CN(C)S(=O)(=O)c1ccc2ccccc2c1	-1	-1	13	5	/
CC1OC(Oc2ccc3ccc(=O)oc3c2-c2c(O)ccc3cc(Oc4ccc5ccc(=O)oc5c4)c(=O)oc23)C(O)C(O)C1O (configuration not stated)	4.8*	-5	-3	1	4
COc1cc(/C=C/C(=O)c2c(O)ccc3c(C)cc(=O)oc23)ccc1O	6.9*	-8	-13	-4	6.1*
O=Cc1cn(-c2ccccc2)nc1-c1ccncc1	6.0*	-1	9	-6	2
CN1CCc2c(sc3c2C(=O)NC(c2cn(Cc4ccccc4)c4ccccc24)N3)C1 (configuration not stated)	5.5*	-8	8	-8	0
O=[N+]([O-])c1cccc(/C=N/n2c(C3CCCCC3)n[nH]c2=S)c1	5.0*	0	-8	-2	13*
COc1ccc(C(=O)N/C(=C\c2cccc3ccccc23)C(=O)NCCc2c[nH]c3ccccc23)cc1OC	5.0*	-1	12	-12	1
COc1ccc(S(=O)(=O)NCc2ccc(C(=O)N3CCN(Cc4ccccc4)CC3)cc2)cc1	0	-4	-3	-4	/
O=C(Nc1ccc(C(=O)O)cc1)/C(=C\C=C\c1ccccc1)NC(=O)c1cccc(Br)c1	5.2*	-4	5	-13	4.6*
